Experimental data reported in paper PMC3460462 (The Journal of Biological Chemistry, 2012).
Ends that are not written are not given here.

Assays:
Format in all cases: cell-based
mFpr-rs1 = target: T1, mFpr-rs1 (Mus musculus, UniProt O08790); experiment: FLIPR Ca2+ assay, HEK293T cells transfected with mFpr-rs1 and Gα16
T1 sequence (O08790 1-351): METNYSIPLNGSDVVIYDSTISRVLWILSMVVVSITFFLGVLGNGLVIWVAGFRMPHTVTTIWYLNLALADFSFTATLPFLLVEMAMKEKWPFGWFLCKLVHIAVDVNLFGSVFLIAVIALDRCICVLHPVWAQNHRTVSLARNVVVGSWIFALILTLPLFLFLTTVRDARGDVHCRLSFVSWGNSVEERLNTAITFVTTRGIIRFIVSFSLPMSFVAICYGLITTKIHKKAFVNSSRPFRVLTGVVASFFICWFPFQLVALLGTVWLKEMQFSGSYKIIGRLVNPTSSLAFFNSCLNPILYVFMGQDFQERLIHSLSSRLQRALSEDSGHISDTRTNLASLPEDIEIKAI

hFPR2 = target: T2, hFPR2 (Homo sapiens, UniProt P25090); experiment: FLIPR Ca2+ assay, HEK293T cells transfected with hFPR2 and Gα16; settings: 1% DMSO
T2 sequence (P25090 1-351): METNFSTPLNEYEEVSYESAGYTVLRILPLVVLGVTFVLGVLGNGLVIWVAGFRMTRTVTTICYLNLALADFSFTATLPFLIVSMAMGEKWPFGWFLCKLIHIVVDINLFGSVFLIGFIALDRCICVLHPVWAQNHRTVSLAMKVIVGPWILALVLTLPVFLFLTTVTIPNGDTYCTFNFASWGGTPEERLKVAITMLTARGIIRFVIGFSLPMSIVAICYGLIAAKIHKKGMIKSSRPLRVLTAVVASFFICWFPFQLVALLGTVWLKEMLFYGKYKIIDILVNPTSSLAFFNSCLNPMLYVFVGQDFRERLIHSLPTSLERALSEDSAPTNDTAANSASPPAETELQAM

mFpr1 [1] = target: T3, mFpr1 (Mus musculus, UniProt P33766); experiment: FLIPR Ca2+ assay, HEK293T cells transfected with mFpr1 and Gα16
T3 sequence (P33766 1-364): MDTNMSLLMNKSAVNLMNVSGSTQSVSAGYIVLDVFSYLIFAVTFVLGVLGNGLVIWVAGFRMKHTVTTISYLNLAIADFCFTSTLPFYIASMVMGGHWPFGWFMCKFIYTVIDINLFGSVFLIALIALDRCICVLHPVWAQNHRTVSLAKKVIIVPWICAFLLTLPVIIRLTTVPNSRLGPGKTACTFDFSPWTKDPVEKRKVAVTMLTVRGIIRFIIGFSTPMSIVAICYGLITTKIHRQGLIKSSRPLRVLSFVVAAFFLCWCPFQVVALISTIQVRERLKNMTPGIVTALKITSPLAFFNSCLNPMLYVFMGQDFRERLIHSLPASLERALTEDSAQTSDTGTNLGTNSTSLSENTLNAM

mock-transfected cells = experiment: FLIPR Ca2+ assay, mock-transfected negative control; settings: mock-transfected negative controls; different kinetics
Procedure, shortened: (§1)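 HEK293T PEAKrapid cells seeded on poly-D-lysine, transfected 24 h later (jetPEI) with receptor plus Gα16 in equal amounts, or empty vector for mock. After 48 h, loaded with 2 μM Fluo-4 AM and 50 μM probenecid for 2 h at room temperature in C1 buffer (HEPES, pH 7.2), then rinsed three times. About 50,000 cells per well on FLIPR; ligands in C1. Response is ΔF/F0 (peak over baseline), fitted with a variable-slope sigmoid.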

mFpr2 [2] = target: T4, mFpr2 (Mus musculus, UniProt O88536); experiment: FLIPR Ca2+ assay, HEK293T cells transfected with mFpr2 and Gα16
T4 sequence (O88536 1-351): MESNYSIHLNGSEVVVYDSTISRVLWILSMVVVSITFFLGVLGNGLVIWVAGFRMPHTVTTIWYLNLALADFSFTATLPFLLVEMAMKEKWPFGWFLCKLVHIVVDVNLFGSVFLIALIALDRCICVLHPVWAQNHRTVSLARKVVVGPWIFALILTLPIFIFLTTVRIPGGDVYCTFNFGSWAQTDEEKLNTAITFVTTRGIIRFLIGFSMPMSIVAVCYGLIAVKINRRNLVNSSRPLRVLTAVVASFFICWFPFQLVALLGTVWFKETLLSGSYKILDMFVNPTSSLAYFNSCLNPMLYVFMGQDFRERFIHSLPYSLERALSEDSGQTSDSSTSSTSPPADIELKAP

[3] = tested on: human receptors (hFPR1, hFPR2, hFPR3); experiment: FLIPR Ca2+ assay, human receptors
Procedure, shortened: as §1

[4] = tested on: all other family members (hFPR3, vomeronasal Fprs); experiment: Single-cell resolution Ca2+ imaging, all other Fpr family members; settings: 9 μM fMLF; single-cell Fura-2 Ca2+ imaging
Procedure, shortened: (§2)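 Single-cell Ca2+ imaging on a Pathway Bioimager. HEK293T PEAKrapid cells cotransfected with receptor, Gα16 and EGFP plasmid (1/10) and loaded with Fura-2/AM. […] C1 buffer application served as mechanical control, with buffer-responding cells excluded; 30 μM ATP checked viability. Mock-transfected cells were the negative control, and responding cells were counted.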

mFpr2 [5] = target: T4, mFpr2; experiment: Single-cell resolution Ca2+ imaging, mFpr2; settings: 9 μM fMLF; single-cell Fura-2 Ca2+ imaging
Procedure, shortened: as §2

mFpr1 [6] = target: T3, mFpr1; experiment: Single-cell resolution Ca2+ imaging, mFpr1; settings: 9 μM fMLF; single-cell Fura-2 Ca2+ imaging
Procedure, shortened: as §2

C[S+](C)[O-] [DMSO, dimethyl sulfoxide]
receptor activation (in words) (mFpr-rs1): but not mFpr-rs1 | receptor activation (in words) (hFPR2): susceptible | saturation reached at (mFpr1 [1]; DMSO concentration, FLIPR Ca2+): ~3% | threshold of activation (mFpr1 [1]; DMSO concentration, FLIPR Ca2+): ~0.1% | concentrations giving unspecific DMSO-dependent signals (mock-transfected cells): > 2% | saturation reached at (mFpr2 [2]; DMSO concentration): ~3% | threshold of activation (mFpr2 [2]; DMSO concentration): ~0.1%

Ac2-26: classical Fpr agonist purchased from Tocris (Ac-AMVSEFLKQAWFIENEEQEYVQTVK; UniProt P04083 2-26, looked up, fragment)
Ca2+ response (in words) [3]: robust Ca^2+ elevations

N-formylmethionine-leucine-phenylalanine [fMLF]
activation by fMLF (in words) [4]: did not respond | activation by fMLF (in words) (mFpr2 [5]): could be activated | activation by fMLF (in words) (mFpr1 [6]): could be activated

H-RIHIGPGRALYTT-OH [V3gp120 HIV (BK-130)]
EC50 (mFpr1 [1]): 4.5 µM | activation threshold (mFpr1 [1]; FLIPR Ca2+): ~1 µM | subtype selectivity (in words) (mFpr1 [1]; mFpr1 versus mFpr2, FLIPR Ca2+): strongly preferential activators of mFpr1 | concentrations at which only a weak activation was seen (mFpr2 [2]; weak activation): ≥ 30 µM
